Source: ChEMBL document CHEMBL1124818, “Synthesis and cardiac electrophysiological activity of aryl-substituted derivatives of the class III antiarrhythmic agent sematilide. Potential class I/III agents” (J Med Chem, 1990)
“And” between values parts separate entries of the source, which are not always exact repeats. Equal entries are not always repeated.

How the values were obtained:
[1] = Percent change from control value for Vmax at 0.1 uM of the compound.
Outline: (§1)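 Microelectrode recording in Purkinje fibers; maximal depolarization rate (Vmax) measured at each test concentration, given as percent change from control, mean ± SEM; n per concentration may differ from APD experiments.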

Canis familiaris [2] = species on record: Canis familiaris; assay: Duration of action potential was determined in vitro in Canine Purkinje fibers at 10 uM concentration.; format: functional, Canis lupus familiaris, Purkinje fiber
Outline: (§2)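 Microelectrode recording in Purkinje fibers; action potential duration at 95% repolarization measured at each test concentration and expressed as percent change from control, mean ± SEM over the stated number of experiments.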

Canis familiaris [3] = species on record: Canis familiaris; assay: Duration of action potential was determined in vitro in Canine Purkinje fibers at 30 uM concentration.; format: functional, Canis lupus familiaris, Purkinje fiber; outline: as §2
Cavia porcellus [4] = assay: Percent change in the mean time to first Ouabain-induced arrhythmia was determined in Guinea pig at a dose of 10 mg/kg; format: functional
Outline: (§3)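 Anesthetized guinea pigs, tracheal cannulation with room-air respiration, right jugular cannulated; 5 min equilibration, test agent intravenous, then 10 min later ouabain 40 μg/kg iv bolus plus 10 μg/kg/min infusion until arrhythmia. Percent change in mean time to first arrhythmia (n = 4-6) versus vehicle control (n = 3-4).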

Canis familiaris [5] = species on record: Canis familiaris; assay: Duration of action potential was determined in vitro in Canine Purkinje fibers at 0.1 uM concentration.; format: functional, Canis lupus familiaris, Purkinje fiber; outline: as §2
[6] = Percent change from control value for Vmax at 100 uM of the compound.; outline: as §1
[7] = Percent change from control value for Vmax at 1 uM of the compound.; outline: as §1
Canis familiaris [8] = species on record: Canis familiaris; assay: Duration of action potential was determined in vitro in Canine Purkinje fibers at 1 uM concentration.; format: functional, Canis lupus familiaris, Purkinje fiber; outline: as §2
Canis familiaris [9] = species on record: Canis familiaris; assay: Duration of action potential was determined in vitro in Canine Purkinje fibers at 100 uM concentration.; format: functional, Canis lupus familiaris, Purkinje fiber; outline: as §2
[10] = Percent change from control value for Vmax at 10 uM of the compound.; outline: as §1
[11] = Percent change from control value for Vmax at 30 uM of the compound.; outline: as §1
Canis familiaris [12] = species on record: Canis familiaris; assay: Duration of action potential in vitro against Canine Purkinje fibers; at 100 uM concentration.; format: functional, Canis lupus familiaris, Purkinje fiber; outline: as §2
Canis familiaris [13] = species on record: Canis familiaris; assay: Duration of action potential in vitro against Canine Purkinje fibers; at 30 uM concentration.; format: functional, Canis lupus familiaris, Purkinje fiber; outline: as §2
Canis familiaris [14] = species on record: Canis familiaris; assay: Duration of action potential in vitro against Canine Purkinje fibers; at 1 uM concentration; format: functional, Canis lupus familiaris, Purkinje fiber; outline: as §2
Canis familiaris [15] = species on record: Canis familiaris; assay: Duration of action potential in vitro against Canine Purkinje fibers; at 10 uM concentration.; format: functional, Canis lupus familiaris, Purkinje fiber; outline: as §2
Canis familiaris [16] = assay: Antiarrhythmic efficacy in vivo against Harris model; format: functional; settings: Canis lupus familiaris, Heart
Outline: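 Conscious dogs studied 24 h after two-stage coronary occlusion infarction (Harris method), when ectopy exceeds 75%; test agent given intravenously. Efficacy counted as >30% decrease in ectopy; per-dog effective dose recorded, non-responders given cumulative 10 mg/kg unless otherwise noted.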

Canis familiaris [17] = assay: Antiarrhythmic efficacy in vivo against PES model; format: functional; settings: Canis lupus familiaris, Heart
Outline: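 Conscious dogs 3-8 days after occlusion/reperfusion infarction (Karagueuzian method); programmed electrical stimulation induced two control arrhythmias before dosing, VF ended by DC countershock and sustained VT by burst pacing. After intravenous drug, reinduction attempted; efficacy counted when SVT/VF not inducible; per-dog effective dose recorded, non-responders to cumulative 10 mg/kg unless noted.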

Cavia porcellus [18] = assay: Percent change in the mean time to first Ouabain-induced arrhythmia was determined in Guinea pig at a dose of 3 mg/kg; format: functional; outline: as §3
Canis familiaris [19] = species on record: Canis familiaris; assay: Duration of action potential was determined in vitro in Canine Purkinje fibers at 30 uM concentration; format: functional, Canis lupus familiaris, Purkinje fiber; outline: as §2
Canis familiaris [20] = species on record: Canis familiaris; assay: Duration of action potential was determined in vitro in Canine Purkinje fibers at 0.1 uM concentration; format: functional, Canis lupus familiaris, Purkinje fiber; outline: as §2
Canis familiaris [21] = species on record: Canis familiaris; assay: Duration of action potential was determined in vitro in Canine Purkinje fibers at 1 uM concentration; format: functional, Canis lupus familiaris, Purkinje fiber; outline: as §2
[22] = Percent change from control value for Vmax at 1 uM of the compound; outline: as §1
Canis familiaris [23] = species on record: Canis familiaris; assay: Duration of action potential was determined in vitro in Canine Purkinje fibers at 10 uM concentration; format: functional, Canis lupus familiaris, Purkinje fiber; outline: as §2
[24] = Percent change from control value for Vmax at 0.1 uM of the compound; outline: as §1
[25] = Percent change from control value for Vmax at 10 uM of the compound; outline: as §1
[26] = Percent change from control value for Vmax at 30 uM of the compound; outline: as §1
Canis familiaris [27] = species on record: Canis familiaris; assay: Duration of action potential in vitro against Canine Purkinje fibers, at 10 uM concentration.; format: functional, Canis lupus familiaris, Purkinje fiber; outline: as §2
Canis familiaris [28] = species on record: Canis familiaris; assay: Duration of action potential in vitro against Canine Purkinje fibers, at 30 uM concentration.; format: functional, Canis lupus familiaris, Purkinje fiber; outline: as §2
[29] = Percent change from control value for Vmax at 3 uM of the compound.; outline: as §1
Canis familiaris [30] = species on record: Canis familiaris; assay: Duration of action potential in vitro against Canine Purkinje fibers; at 3 uM concentration; format: functional, Canis lupus familiaris, Purkinje fiber; outline: as §2
Cavia porcellus [31] = assay: Percent change in the mean time to first Ouabain-induced arrhythmia was determined in Guinea pig at 10 mg/kg dose; format: functional; outline: as §3
Canis familiaris [32] = species on record: Canis familiaris; assay: Duration of action potential in vitro against Canine Purkinje fibers, at 3 uM concentration.; format: functional, Canis lupus familiaris, Purkinje fiber; outline: as §2
Canis familiaris [33] = species on record: Canis familiaris; assay: Duration of action potential in vitro against Canine Purkinje fibers, at 100 uM concentration.; format: functional, Canis lupus familiaris, Purkinje fiber; outline: as §2

SMILES	Delta Vmax [1] [%]	Delta APD95 (Canis familiaris [2]) [%]	Delta APD95 (Canis familiaris [3]) [%]	Change (Cavia porcellus [4]; dose 10 mg/kg) [%]	Delta APD95 (Canis familiaris [5]) [%]	Delta Vmax [7] [%]	Delta APD95 (Canis familiaris [8]) [%]	Delta Vmax [10] [%]	Delta Vmax [11] [%]	Delta APD95 (Canis familiaris [14]) [%]	ED50 (Canis familiaris [17]) [mg/kg]	further results
CCN(CC)CCN(C(=O)c1ccc(NS(C)(=O)=O)cc1)c1ccccc1.Cl	-4	52	38	-9	4	-3	18	-12	-20			Delta Vmax [6]: -39%; Delta APD95 (Canis familiaris [9]): 45%
CCN(CC)CC(NC(=O)c1ccc(NS(C)(=O)=O)cc1)c1ccccc1.Cl (stereo not given)	6			61	4	-2		-13	-34	21		Delta APD95 (Canis familiaris [12]): -20%; Delta APD95 (Canis familiaris [13]): -12%; Delta Vmax [6]: -76%; Delta APD95 (Canis familiaris [15]): -2%
CCN(CC)CCN(C(=O)c1ccc(NS(C)(=O)=O)cc1)c1c(C(C)C)cccc1C(C)C.Cl		22				1	21	-11			1	ED50 (Canis familiaris [16]): 10 mg/kg; Change (Cavia porcellus [18]): 22%
CCN(CC)CCN(C(=O)c1ccc(NS(C)(=O)=O)cc1)c1c(C)cccc1C.Cl	-4	30	40	-8	7	-2	10	-3	-6			
CCN(CC)CCN(C(=O)c1ccc(NS(C)(=O)=O)cc1)c1cccc2ccccc12.Cl	2			-25	10	-5		-13	-16	51	1	Delta APD95 (Canis familiaris [12]): 26%; Delta Vmax [6]: -42%; Delta APD95 (Canis familiaris [15]): 64% and 37%; Change (Cavia porcellus [18]): 8%
CCc1ccc(N(CCN(CC)CC)C(=O)c2ccc(NS(C)(=O)=O)cc2)cc1.Cl	5	70	62	20	12	8	51	4	-6			
CCN(CC)CCN(C(=O)c1ccc(NS(C)(=O)=O)cc1)c1ccc(NS(C)(=O)=O)cc1				22								Delta APD95 (Canis familiaris [19]): 40%; Delta APD95 (Canis familiaris [20]): 7%; Delta APD95 (Canis familiaris [21]): 10%; Delta Vmax [22]: -2%; Delta APD95 (Canis familiaris [23]): 30%; Delta Vmax [24]: -4%; Delta Vmax [25]: -3%; Delta Vmax [26]: -6%
CCN(CC)C(CNC(=O)c1ccc(NS(C)(=O)=O)cc1)c1ccccc1 (stereo not given)	-4			-13	11	-4		-12	-15	40		Delta APD95 (Canis familiaris [27]): 46%; Delta APD95 (Canis familiaris [28]): 52%
CCN(CC)CCN(C(=O)c1ccc(NS(C)(=O)=O)cc1)c1ccc(Cl)cc1	3	64	60	18	9	2	34	-8	-20			
CCN(CC)CCN(C(=O)c1ccc(NS(C)(=O)=O)cc1)c1ccc(OC)cc1.O=C(O)/C=C/C(=O)O	0	82	66	15	8	-3	35	-3	-8			
CCN(CC)C(CNC(=O)c1ccc(NS(C)(=O)=O)cc1)c1cccc2ccccc12 (stereo not given)	1			0	4	-2		-4	-7	29		Delta APD95 (Canis familiaris [27]): 34%; Delta APD95 (Canis familiaris [28]): 29%
CCN(CC)CC(NC(=O)c1ccc(NS(C)(=O)=O)cc1)c1cccc2ccccc12 (stereo not given)	-3				14	-20				10	1	Delta APD95 (Canis familiaris [27]): -14%; Change (Cavia porcellus [4]; dose 3 mg/kg, in the assay text read “3 mg/kg” for “10 mg/kg”): 70%; ED50 (Canis familiaris [16]): 2 mg/kg
O=C(NCC1CCCCN1)c1cc(OCC(F)(F)F)ccc1OCC(F)(F)F (stereo not given) [FLECAINIDE]	2				-3	-6		-30		-15	1	Delta Vmax [29]: -11%; ED50 (Canis familiaris [16]): 1 mg/kg; Delta APD95 (Canis familiaris [15]): -47%; Change (Cavia porcellus [18]): 51%; Delta APD95 (Canis familiaris [30]): -35%
CCN(CC)CC(=O)Nc1c(C)cccc1C [LIDOCAINE]		-25		30		2	-7	1				
C=C[C@H]1CN2CC[C@H]1C[C@@H]2[C@@H](O)c1ccnc2ccc(OC)cc12 [QUINIDINE]	0	-4	-17		2	-1	4		-23		1	ED50 (Canis familiaris [16]): 10 mg/kg; Delta APD95 (Canis familiaris [9]): -14%; Change (Cavia porcellus [31]): 28%
CCN(CC)CCNC(=O)c1ccc(NS(C)(=O)=O)cc1 [SEMATILIDE]	2				0	0		0		6	1	Delta APD95 (Canis familiaris [32]): 14%; Delta APD95 (Canis familiaris [27]): 33%; Delta Vmax [6]: 0%; Delta APD95 (Canis familiaris [28]): 51%; Delta APD95 (Canis familiaris [33]): 66%
